Data as given in ChEMBL document CHEMBL1126291 (J Med Chem, 1992).

Tests used:
Type in all cases: functional
Leishmania donovani [1] = assay: Growth inhibition of Leishmania donovani promastigotes by the compound at 1.3 uM
How it was run: (§1)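 Seeded at 0.5 × 10^6 cells per well. Compounds added a few hours later in water. Cells counted by hemacytometer after 3 days, against untreated cultures. Duplicates.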

Leishmania donovani [2] = assay: Growth inhibition of Leishmania donovani promastigotes by the compound at […]; details: for inhibition at […]: Leishmania donovani
Leishmania donovani [3] = assay: Growth inhibition of Leishmania donovani promastigotes by the compound at 14 uM; how it was run: as §1

| SMILES | inhibition at […] (Leishmania donovani [2]) | inhibition at 14 µM (Leishmania donovani [3]) | other results |
| --- | --- | --- | --- |
| Nc1ncnc2c1ncn2[C@@H]1O[C@H](C[C@H](N)CC[C@H](N)C(=O)O)[C@@H](O)[C@H]1O | 34% |  | inhibition at 1.3 µM (Leishmania donovani [1]): 91% |
| Nc1ncnc2c1ncn2[C@@H]1O[C@H](C[C@@H](N)CC[C@H](N)C(=O)O)[C@@H](O)[C@H]1O (stereo in doubt; form 1) [SINEFUNGIN] | 100% |  |  |
| NC(CC[C@H](N)C(=O)O)C[C@H]1OC(N2CCC(=O)NC2=O)[C@H](O)[C@@H]1O (stereo partly specified) |  | 19% |  |
| Nc1ncnc2c1ncn2[C@@H]1O[C@H](C[C@@H](N)CC[C@H](N)C(=O)O)[C@@H](O)[C@H]1O (stereo in doubt; form 2) [SINEFUNGIN] |  |  | Inhibition (Leishmania donovani [2]): 88% |
| NC(CC[C@H](N)C(=O)O)C[C@H]1OC(n2ccc(=O)[nH]c2=O)[C@H](O)[C@@H]1O (stereo partly specified) |  | 20% |  |
